Source: PubChem
aDG glyco up: alpha-DG glycosylation activation; AID 624168; 360,000 compounds, 0.22% hits; activation, % at 10 µM; Pro5-aDG cells, alpha-DG glycosylation AlphaScreen (IIH6); 0% Pro5, 100% B10-LARGE cell signal;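 active = activation of at least 8% versus controls, or a plate z-score of at least 8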;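 note: Pro5 are CHO cells carrying HIG-tagged alpha-DG that lacks glycosylation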
NR3A LBD binder: NR3A (human) ligand-binding domain modulation | NR3A LBD differential scanning fluorimetry, Tm shift; 0% = protein alone, 100% = glycine-bound protein | Tm shift relative to glycine control, % at 25 µM | 340,000 compounds, 2.5% hits | AID 1259313;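 active = melting temperature shift of at least 10% of the positive control shift, at one fixed dose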
Lipid droplet: hepatic lipid droplet formation modulation; 240,000 compounds, 0.4% hits; AML12 mouse hepatocytes, oleate lipid droplets, BODIPY imaging; AID 1656; inhibition, % at 6.5 µM;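 active = lipid droplet intensity inhibited by at least 50%, with more than 500 cells counted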
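material = mouse AML12 hepatocyte cell line, fixed after treatment | also added = 100 µM oleic acid challenge | doses = compound at 6.5 µM only | schedule = overnight exposure | technique = Image-based BODIPY and DAPI two-channel analysis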
GC-A act: GC-A (human) enzyme activation | HEK293 GC-A cells, cGMP TR-FRET, EC30 ANP; 0% at EC30 ANP, 100% saturating ANP | activation, % at 10 µM | 370,000 compounds, 0.14% hits | AID 1671463; in the data active = activation above about 40%
JMJD2C inh: inhibitors of human GASC-1 (JMJD2C) demethylase | AID 2099 | inhibition, % at 2.35 µM | GST-JMJD2C(1-420) H3K9me3 demethylation, DELFIA europium | 330,000 compounds, 0.069% hits;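 active = more than half of a compound's replicate wells show inhibition beyond 50%, single wells judged on their own value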;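 note: signal counts dimethyl H3K9 product captured on neutravidin plate; 0% = median of DMSO wells and 100% = 0.3 times that DMSO median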
Target sequence (Q9H3R0 1-420 limits assumed): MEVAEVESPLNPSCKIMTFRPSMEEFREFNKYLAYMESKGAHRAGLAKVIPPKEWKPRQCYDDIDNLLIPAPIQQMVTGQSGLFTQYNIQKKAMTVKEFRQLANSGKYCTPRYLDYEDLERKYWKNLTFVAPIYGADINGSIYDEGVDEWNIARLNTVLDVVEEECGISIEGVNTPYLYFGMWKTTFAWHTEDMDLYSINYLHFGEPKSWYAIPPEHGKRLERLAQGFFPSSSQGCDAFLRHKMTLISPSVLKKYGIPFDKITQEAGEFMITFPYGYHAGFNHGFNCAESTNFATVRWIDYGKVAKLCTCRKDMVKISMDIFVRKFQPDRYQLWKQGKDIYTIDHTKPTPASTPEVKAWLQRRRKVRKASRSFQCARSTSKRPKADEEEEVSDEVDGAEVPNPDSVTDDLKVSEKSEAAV
NPR2 activator: GC-B (human) receptor activation; P20594; HEK293-GC-B cells, CNP EC30, cGMP TR-FRET; 0% at EC30 CNP, 100% saturating CNP; activation, % at 10 µM; 370,000 compounds, 0.11% hits; AID 1920062;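 active = activation at 10 µM reaching about 35% in either raw or pattern-adjusted values, limit read from the data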
Starred values were filed as active, the others as inactive; x = no result shown. Only some compounds are listed: those with a hit (about 3% of all), similar ones and a draw of the others.

SMILES	aDG glyco up	NR3A LBD binder	Lipid droplet	GC-A act	JMJD2C inh	NPR2 activator
COc1ccc(CNC(=O)c2c(C)oc3c2C(=O)c2ccccc2C3=O)cc1	1	0	-14	-9	5	-10
CC1=NN(c2ccc(Cl)cc2)C(=O)/C1=C\c1cccn1-c1ccc(S(N)(=O)=O)cc1	0	22*	-4	-5	-8	-14
O=C1[C@H]2[C@@H](c3ccc(Cl)cc3)N3C(=O)N(c4cccc(F)c4)C(=O)[C@@]3(Cc3ccc(Cl)cc3)[C@H]2C(=O)N1C1CCCCC1	2	14*	-22	x	-6	x
NS(=O)(=O)c1cccc(NC(=O)CSc2nnc(NC3CC3)s2)c1	0	x	x	-1	x	2
COC(=O)[C@]12C[C@H](CC(=O)NCc3ccc(OC)c(OC)c3)C(=O)N(Cc3ccccc3)C1=C[C@H](COCc1ccccc1)O[C@@H]2C	x	x	x	2	x	2
COc1cccc(NC(=O)c2sc(Cl)nc2C)c1	0	-4	-6	4	4	6
COc1ccc(NC(=O)c2ccc(-c3ccc(C(C)=O)cc3)o2)cn1	0	27*	x	5	6	5
COc1ccc(-c2csc(=NCCO)n2-c2ccccc2)cc1	0	0	x	13	-2	-2
O=C(NC(=S)Nc1nc(-c2ccccc2)cs1)c1ccco1	0	16*	0	6	-5	5
Cn1cnc2c1c(=O)[nH]c(=O)n2Cc1ccccc1	0	10*	3	-3	-10	4
COc1cccc(NC(=O)Nc2cc(C)ccc2OC)c1	0	-4	23	-3	12	0
CC(C)(C)c1ccc(C2CC2C(=O)N/N=C\c2cc3ccccc3nc2Cl)cc1 (stereo not drawn)	3	0	x	2	-2	4
CN(CCO)S(=O)(=O)c1ccc2c(c1)C(=NO)c1cc(S(=O)(=O)N(C)CCO)ccc1-2	0	-1	4	9	-3	-1
O=C(c1cnc(Cl)c(Cl)c1)N1CCN(S(=O)(=O)c2cccs2)CC1	0	x	x	0	x	-7
COC(=O)[C@@]12CCCCC=C1N(CCc1ccc(Cl)cc1)C(=O)[C@H]2CC(=O)NCc1ccc(C)o1	x	x	x	-1	x	5
O=S(=O)(Nc1cc(Cl)ccc1-n1cncn1)c1cc(Br)ccc1Br	0	22*	x	-1	2	-2
O=C(Nc1ccccc1)c1cccnc1NCCc1ccccc1	0	-7	1	4	-6	-8
CC(=O)c1ccc(NC(=S)Nc2ccc(Br)c(Cl)c2)cc1	0	29*	-18	7	6	-5
O=C1c2ccccc2NC2CCCCCN12 (stereo not drawn)	0	5	2	0	-3	4
CC(Sc1nnc(Cc2ccccc2)o1)C(=O)Nc1ccccc1[N+](=O)[O-] (stereo not drawn)	0	0	x	-1	20	-3
CCOC(=O)[C@]12CCCC=C1N(Cc1ccco1)C(=O)[C@H](CC(=O)N1CCN(C(=O)c3ccco3)CC1)C2	0	x	x	1	x	4
CCc1cc2cc(C)c(C)cc2nc1SCC(=O)NNC(=O)c1ccco1	0	13*	x	3	0	0
O=[N+]([O-])c1cccc(S(=O)(=O)Nc2ccc(-c3ccc(N4CCCC4)nn3)cc2)c1	0	31*	x	-6	1	-5
CNC(=S)N(Cc1ccc(OC)cc1)C1CC(=O)N(c2ccc(C(=O)OC)cc2)C1=O (stereo not drawn)	x	x	-16	-1	2	0
O=C(Nc1cccc(F)c1)Nc1ccc2c(c1)CCC2	0	43*	-6	-2	-9	1
SMILES	aDG glyco up	NR3A LBD binder	Lipid droplet	GC-A act	JMJD2C inh	NPR2 activator
COc1ccc(NC(=O)Nc2cccc([N+](=O)[O-])c2)cc1Cl	1	32*	-3	-6	5	-2
O=C(NCCCN1CCOCC1)c1ccc(Cl)c([N+](=O)[O-])c1	0	1	x	3	3	-1
Cc1cc(C)nc(NC(N)=NC(C)c2ccccc2)n1 (stereo not drawn)	x	-2	0	-17	51*	-16
O=S(=O)(c1ccccc1Br)N(Cc1cn(Cc2ccccc2)nn1)C1CC1	x	x	x	1	x	6
O=C(NNC(=O)c1cccnc1SCc1cccc([N+](=O)[O-])c1)c1ccccn1	2	18*	-5	5	-12	-1
O=C(Nc1ccc(Nc2cccnc2)cc1)c1c[nH]c2ccccc12	x	x	x	26	x	17
O=C(CC1S/C(=N/N=C/c2c[nH]c3ccc(OCc4ccccc4)cc23)NC1=O)Nc1ccccc1 (stereo not drawn)	0	23*	14	-3	6	5
O=C1CC(=O)N(Cc2ccco2)C(=O)N1	0	1	17	-3	52*	4
COCCCNC(=O)CCc1nc2cccnc2n1Cc1ccccc1	0	1	x	1	114	-1
CC(C)(C)C1CCC2(CC1)C(Nc1cccc(C(F)(F)F)c1)=NC(=S)N2CC#N (stereo not drawn)	0	-1	6	2	-5	46*
CCOC(=O)c1[nH]c2ccc(OC)cc2c1C	0	-1	x	-2	-2	-15
CC(C)COc1ccc(CNC(=S)N/N=C/c2ccc([N+](=O)[O-])cc2)cc1	0	2	2	-6	1	-3
CCC(=O)Nc1cc2c3c(c1)CCN3C(=O)CC2	0	11*	-2	4	3	4
COCCCNC(=O)c1oc(=O)c2ccccc2c1-c1ccc(C)cc1	x	x	x	-14	x	-8
COc1ccc(C)cc1NC(=O)Nc1ccc2c(c1)CCC2	0	11*	-25	-4	12	0
CCCc1cc(=O)oc2cc(C)cc(OCC(=O)NCc3ccncc3)c12	0	0	-14	-15	-5	-17
Cc1ccc2oc(-c3ccc(NC(=O)c4cccnc4)cc3)nc2c1	2	35*	12	16	4	4
CC(C)[C@H]1/C(=C/C2CC2)N2C(=O)C[C@H](c3ccccc3)N=C2N1C	x	x	x	-1	x	-4
O=C(/C=C/c1ccccc1)c1c[nH]c2ccccc12	0	25*	-22	-5	-9	-6
CC(=O)Nc1ccc(NC(=O)CSc2nnc(NC(=O)c3ccc(Br)o3)s2)cc1	0	16*	16	1	5	4
Cc1cc(Cl)ccc1OCC(=O)OCC(=O)NCCNC(=O)COC(=O)COc1ccc(Cl)cc1C	0	12*	x	3	x	-5
O=C(Nc1csnn1)c1csnn1	0	15*	-29	7	2	-2
